Laboratory results: ChEMBL document CHEMBL1772948, “Chemistry and biology of macrolide antiparasitic agents” (J Med Chem, 2011)
≈ marks a conversion by molar mass, not a printed value. Calls of active or inactive are those of the source. The calls are words filed in the database; no cut-off is given here.

What was measured:
Toxoplasma gondii [1] = experiment: Antiparasitic activity against green fluorescent protein expressing […] deficient Toxoplasma gondii RH infected in HFF assessed as parasite doubling time at 5 to 50 uM treated immediately after infection measured after 48 hrs; type: functional
How it was run: (§1)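 HFF were grown on glass coverslips in 12-well plates and infected with 2×10^4 GFP tachyzoites per well. Compound was added with the inoculum; the first cycle ran 48 h, and the second cycle ran in fresh HFF without drug. Parasites per vacuole were counted by fluorescence microscopy, at least 50 random vacuoles per well, to derive doubling time. Three independent experiments.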

Toxoplasma gondii [2] = experiment: Antiparasitic activity against green fluorescent protein expressing hwgprt deficient Toxoplasma gondii RH infected in HFF assessed as reduction of ycf24/UPRT genes copy number ratio at 10 uM treated for 42 hrs starting 6 hrs after infection followed by reinoculated into fresh HFF monolayers measured after 48 hrs by RT-PCR analysis
Toxoplasma gondii [3] = experiment: (§2) Antiparasitic activity against clindamycin-resistant Toxoplasma gondii 4 infected in HFF assessed as reduction of ycf24/UPRT genes copy number ratio at 0.1 uM treated for 48 hrs after 6 hrs infection followed by reinoculated into fresh HFF monolayers measured after 48 hrs by RT-PCR analysis; type: functional
How it was run: (§3)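 Tachyzoites were seeded on confluent HFF monolayers in 6-well plates at 2×10^5 per well, in DMEM with 10% FBS and 1% PS at 37 °C, 5% CO2. After 6 h pre-infection, the medium was replaced with medium containing compound for 42 h. Released parasites were reinoculated into fresh HFF without drug for 48 h, collected by centrifugation, and measured by qPCR as the ratio of plastid ycf24 to nuclear UPRT copies. At least triplicate.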

Toxoplasma gondii [4] = experiment: Antiparasitic activity against green fluorescent protein expressing […] deficient Toxoplasma gondii RH infected in HFF at 5 to 50 uM treated 6 hrs after infection measured after 48 hrs followed by reinoculated into fresh HFF monolayers measured after 48 hrs; type: functional, organism-based
How it was run: (§4)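 GFP-expressing RHΔhxgprt tachyzoites were grown on HFF on glass coverslips in 12-well plates (2×10^4/well). Compound was added either with the parasites ("0h", 48 h) or after a 6 h pre-infection and medium change ("6h", 42 h). Parasites per vacuole were counted by fluorescence microscopy in at least 50 random vacuoles per well. Three independent experiments.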

Toxoplasma gondii [5] = experiment: Antiparasitic activity against green fluorescent protein expressing hwgprt deficient Toxoplasma gondii RH infected in HFF at 5 to 50 uM treated immediately after infection measured after 48 hrs followed by reinoculated into fresh HFF monolayers measured after 48 hrs; type: functional, organism-based
Bacillus subtilis = experiment: Antibacterial activity against Bacillus subtilis; type: functional
Toxoplasma gondii [6] = experiment: Antiparasitic activity against yellow fluorescent protein expressing Toxoplasma gondii 2F-1 treated 6 hrs after infection for 42 hrs followed by reinoculated into fresh HFF monolayers measured after 48 hrs; type: functional, organism-based
How it was run: (§5)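 Two-cycle protocol in HFF at 37 °C, 5% CO2, DMEM with 10% FBS. "0h": compound added with parasites, 48 h. "6h": parasites pre-incubated 6 h, uninvaded parasites removed, fresh medium with compound added, 42 h. Released tachyzoites were then harvested, purified and inoculated into fresh HFF without compound for the 2nd cycle. At least triplicate.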

Toxoplasma gondii [7] = experiment: (§6) Antiparasitic activity against clindamycin-resistant Toxoplasma gondii 4 infected in HFF assessed as reduction of ycf24/UPRT genes copy number ratio at 1 uM treated for 48 hrs after 6 hrs infection followed by reinoculated into fresh HFF monolayers measured after 48 hrs by RT-PCR analysis; type: functional
Toxoplasma gondii [8] = experiment: as §2, with “against green fluorescent protein expressing hwgprt deficient” for “against clindamycin-resistant”, “gondii RH” for “gondii 4”; type: functional; how it was run: as §3
Toxoplasma gondii [9] = experiment: Antiparasitic activity against Toxoplasma gondii 2F-1 expressing yellow fluorescent protein infected in HFF after 4 days; type: functional, organism-based; details: 2F-1, 96 h
Toxoplasma gondii [10] = experiment: Antiparasitic activity against clindamycin-resistant Toxoplasma gondii 4 infected in HFF assessed as reduction of ycf24/UPRT genes copy number ratio at 0.1 uM treated for 48 hrs immediately after infection followed by reinoculated into fresh HFF monolayers measured after 48 hrs by RT-PCR analysis; type: functional
How it was run: (§7)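 Tachyzoites were seeded on confluent HFF in 6-well plates at 2×10^5 per well, in DMEM with 10% FBS and 1% PS at 37 °C, 5% CO2. Compound was added together with the parasite inoculum, and cultures ran 48 h. Harvested tachyzoites were reinoculated into fresh HFF without drug for a second cycle. Parasites were pelleted by centrifugation and the plastid ycf24 to nuclear UPRT copy ratio was read by qPCR (40 cycles, 94 °C 3 s / 60 °C 30 s). At least triplicate.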

Toxoplasma gondii [11] = experiment: Antiparasitic activity against clindamycin-resistant Toxoplasma gondii 4 infected in HFF assessed as reduction of ycf24/UPRT genes copy number ratio at 10 uM treated for 48 hrs after 6 hrs infection followed by reinoculated into fresh HFF monolayers measured after 48 hrs by RT-PCR analysis; type: functional; how it was run: as §3
Toxoplasma gondii [12] = experiment: Antiparasitic activity against yellow fluorescent protein expressing Toxoplasma gondii 2F-1 infected in HFF treated immediately after infection measured after 48 hrs; type: functional, organism-based; details: 2F-1, 48 h
Toxoplasma gondii [13] = experiment: Antiparasitic activity against yellow fluorescent protein expressing Toxoplasma gondii 2F-1 treated immediately after infection for 48 hrs followed by reinoculated into fresh HFF monolayers measured after 48 hrs; type: functional, organism-based; details: 2F-1, 48 h; how it was run: as §5
Toxoplasma gondii [14] = experiment: Antiparasitic activity against green fluorescent protein expressing […] deficient Toxoplasma gondii RH infected in HFF at 5 to 50 uM treated 6 hrs after infection measured after 48 hrs; type: functional, organism-based; how it was run: as §4
Toxoplasma gondii [15] = experiment: (§8) Antiparasitic activity against clindamycin-resistant Toxoplasma gondii 4 infected in HFF assessed as reduction of ycf24/UPRT genes copy number ratio at 1 uM treated for 48 hrs immediately after infection followed by reinoculated into fresh HFF monolayers measured after 48 hrs by RT-PCR analysis; type: functional
How it was run: as §7, with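 “CO2.” for “CO2. Compound was added together with the parasite inoculum, and cultures ran 48 h.”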

Toxoplasma gondii [16] = experiment: Antiparasitic activity against green fluorescent protein expressing […] deficient Toxoplasma gondii RH assessed as parasite doubling time at 5 to 50 uM treated immediately after infection for 48 hrs followed by reinoculated into fresh HFF monolayers measured after 48 hrs; type: functional; how it was run: as §1
Toxoplasma gondii [17] = experiment: Antiparasitic activity against green fluorescent protein expressing […] deficient Toxoplasma gondii RH infected in HFF assessed as decrease in density of parasitophorous vacuoles at 10 uM treated 6 hrs after infection measured after 24 hrs by microscopic analysis; type: functional, organism-based
How it was run: (§9)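 GFP T. gondii RHΔhxgprt in HFF, compound (10 μM) added either with the inoculum ("0h") or after 6 h pre-infection and washing ("6h"); vacuoles per microscope field scored at 24 h, at least 20 random fields from each of three experiments.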

Toxoplasma gondii [18] = experiment: Antiparasitic activity against yellow fluorescent protein expressing Toxoplasma gondii 2F-1 infected in HFF treated 6 hrs after infection measured after 48 hrs; type: functional, organism-based
Toxoplasma gondii [19] = experiment: Antiparasitic activity against green fluorescent protein expressing hwgprt deficient Toxoplasma gondii RH infected in HFF at 5 to 50 uM treated immediately after infection measured after 48 hrs; type: functional, organism-based; how it was run: as §4
Toxoplasma gondii [20] = experiment: as §8, with “against green fluorescent protein expressing […] deficient” for “against clindamycin-resistant”, “gondii RH” for “gondii 4”; type: functional
How it was run: as §7, with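 “CO2.” for “CO2. Compound was added together with the parasite inoculum, and cultures ran 48 h.”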

Toxoplasma gondii [21] = experiment: Antiparasitic activity against green fluorescent protein expressing […] deficient Toxoplasma gondii RH infected in HFF assessed as decrease in density of parasitophorous vacuoles at 10 uM treated immediately after infection measured after 24 hrs by microscopic analysis; type: functional, organism-based; how it was run: as §9
Toxoplasma gondii [22] = experiment: as §6, with “against green fluorescent protein expressing hwgprt deficient” for “against clindamycin-resistant”, “gondii RH” for “gondii 4”; type: functional
Toxoplasma gondii [23] = experiment: Antiparasitic activity against clindamycin-resistant Toxoplasma gondii 4 infected in HFF assessed as reduction of ycf24/UPRT genes copy number ratio at 10 uM treated for 48 hrs immediately after infection followed by reinoculated into fresh HFF monolayers measured after 48 hrs by RT-PCR analysis; type: functional; how it was run: as §7
Toxoplasma gondii [24] = experiment: Antiparasitic activity against green fluorescent protein expressing hwgprt deficient Toxoplasma gondii RH infected in HFF assessed as reduction of ycf24/UPRT genes copy number ratio at 10 uM […] followed by reinoculated into fresh HFF monolayers measured after 48 hrs by RT-PCR analysis; type: functional
HFF = experiment: Cytotoxicity against HFF after 48 hrs by MTS assay; type: cell-based; details: human
How it was run: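 Low-passage HFF seeded in 96-well plates and incubated 24h at 37 °C, then exposed to varying macrolide concentrations for 2 days; medium replaced with fresh medium plus MTS, 4h at 37 °C, absorbance 490 nm; CC50 = dose reducing viability by 50%.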

Toxoplasma gondii [25] = experiment: (§10) Antiparasitic activity against green fluorescent protein expressing […] deficient Toxoplasma gondii RH infected in HFF assessed as reduction of ycf24/UPRT genes copy number ratio at 0.1 uM treated for 48 hrs immediately after infection followed by reinoculated into fresh HFF monolayers measured after 48 hrs by RT-PCR analysis; type: functional; how it was run: as §7
Toxoplasma gondii [26] = experiment: Antiparasitic activity against clindamycin-resistant Toxoplasma gondii 4 infected in HFF assessed as reduction of ycf24/UPRT genes copy number ratio at 5 uM treated for 48 hrs immediately after infection followed by reinoculated into fresh HFF monolayers measured after 48 hrs by RT-PCR analysis; type: functional, organism-based; how it was run: as §7
Toxoplasma gondii [27] = experiment: as §10, with “5” for “0.1”; type: functional, organism-based; how it was run: as §7
Toxoplasma gondii [28] = experiment: Antiparasitic activity against green fluorescent protein expressing […] deficient Toxoplasma gondii RH infected in HFF assessed as reduction of ycf24/UPRT genes copy number ratio at 5 uM treated for 48 hrs after 6 hrs infection followed by reinoculated into fresh HFF monolayers measured after 48 hrs by RT-PCR analysis; type: functional, organism-based
How it was run: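 HFF monolayers infected with RHΔhxgprt (or Clin^R-4) in 6-well plates; after 6 h medium changed and compound present 42 h; at 48 h parasites reinoculated into fresh HFF for 48 h without compound; parasites pelleted at 2,000 rpm 10 min; qPCR (94 °C 20 s, then 40 cycles 94 °C 3 s/60 °C 30 s) plastid ycf24 vs nuclear UPRT copy ratio.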

Toxoplasma gondii [29] = experiment: Antiparasitic activity against clindamycin-resistant Toxoplasma gondii 4 infected in HFF assessed as reduction of ycf24/UPRT genes copy number ratio at 5 uM treated for 48 hrs after 6 hrs infection followed by reinoculated into fresh HFF monolayers measured after 48 hrs by RT-PCR analysis; type: functional, organism-based

Molecule	MIC (Bacillus subtilis) [µM]	IC50 (Toxoplasma gondii [6]) [nM]	Ratio (Toxoplasma gondii [7])	IC50 (Toxoplasma gondii [12]) [µM]	IC50 (Toxoplasma gondii [13]) [nM]	Ratio (Toxoplasma gondii [15])	IC50 (Toxoplasma gondii [18]) [µM]	Ratio (Toxoplasma gondii [20])	Activity (Toxoplasma gondii [21])	Ratio (Toxoplasma gondii [22])	CC50 (HFF) [µM]	further results
CC[C@H]1OC(=O)[C@H](C)[C@@H](O[C@H]2C[C@@](C)(OC)[C@@H](O)[C@H](C)O2)[C@H](C)[C@@H](O[C@@H]2O[C@H](C)C[C@H](N(C)C)[C@H]2O)[C@](C)(O)C[C@@H](C)CN(C)[C@H](C)[C@@H](O)[C@]1(C)O [AZITHROMYCIN]	0.15 (≈ 0.112 µg/mL)	600	3	29	600	8	44	7	inactive	3	174	Time (Toxoplasma gondii [1]): 9.5 h; Ratio (Toxoplasma gondii [2]): 10; Ratio (Toxoplasma gondii [3]): 13; Activity (Toxoplasma gondii [4]): Active; Activity (Toxoplasma gondii [5]): Active; Ratio (Toxoplasma gondii [8]): 15; IC50 (Toxoplasma gondii [9]): 20 µM; Ratio (Toxoplasma gondii [10]): 18; Ratio (Toxoplasma gondii [11]): 4; Activity (Toxoplasma gondii [14]): Active; Time (Toxoplasma gondii [16]): >16 h; Activity (Toxoplasma gondii [17]): inactive; Activity (Toxoplasma gondii [19]): Active; Ratio (Toxoplasma gondii [23]): 10; Ratio (Toxoplasma gondii [24]): 3; Ratio (Toxoplasma gondii [25]): 7
CC[C@H]1OC(=O)[C@H](C)[C@@H](O[C@H]2C[C@@](C)(OC)[C@@H](O)[C@H](C)O2)[C@H](C)[C@@H](O[C@@H]2O[C@H](C)C[C@H](N(C)C)[C@H]2O)[C@](C)(O)C[C@@H](C)CN(CC2CCCCC2)[C@H](C)[C@@H](O)[C@]1(C)O	0.3 (≈ 0.249 µg/mL)	600	–	7	600	–	12	–	Active	–	36	–
SPIRAMYCIN	–	–	–	–	–	–	–	–	–	–	–	Ratio (Toxoplasma gondii [26]): 8; Ratio (Toxoplasma gondii [27]): 8; Ratio (Toxoplasma gondii [28]): 5; Ratio (Toxoplasma gondii [29]): 3
CC[C@H]1OC(=O)[C@H](C)[C@@H](O[C@H]2C[C@@](C)(OC)[C@@H](O)[C@H](C)O2)[C@H](C)[C@@H](O[C@@H]2O[C@H](C)C[C@H](N(C)C)[C@H]2O)[C@](C)(O)C[C@@H](C)CN(Cc2ccc(F)cc2)[C@H](C)[C@@H](O)[C@]1(C)O	0.3 (≈ 0.253 µg/mL)	700	–	6	500	–	9	–	Active	–	31	–
CCc1nc(N)nc(N)c1-c1ccc(Cl)cc1 [PYRIMETHAMINE]	–	–	23	–	–	27	–	29	–	22	–	–
CC[C@H]1OC(=O)[C@H](C)[C@@H](O[C@H]2C[C@@](C)(OC)[C@@H](O)[C@H](C)O2)[C@H](C)[C@@H](O[C@@H]2O[C@H](C)C[C@H](N(C)C)[C@H]2O)[C@](C)(O)C[C@@H](C)CN(CCCc2ccccc2)[C@H](C)[C@@H](O)[C@]1(C)O	0.6 (≈ 0.512 µg/mL)	600	–	4	600	–	8	–	Active	–	33	–
